Reference: ChEMBL document CHEMBL1765055 (J Med Chem, 2011)
Where “and” joins values, the source holds several entries; their conditions need not be identical. Equal values may be shown once. Non-standard residues stand in square brackets, D forms with d. Residues, ends and D or L forms follow the SMILES beside them. N(4-hydroxyphenethyl)Gly = O=C(O)CNCCc1ccc(O)cc1; Gly(N-4-hydroxybenzyl) = O=C(O)CNCc1ccc(O)cc1; N(1S-Me-propyl)Gly = CC[C@H](C)NCC(=O)O

What was measured:
[1] = target: T1, Neurotensin receptor type 2 (Homo sapiens, UniProt O95665); assay: Displacement of [3H]NT from human NTS2 receptor expressed in HEK293 cells; assay type: cell-based
T1 sequence (O95665 whole entry): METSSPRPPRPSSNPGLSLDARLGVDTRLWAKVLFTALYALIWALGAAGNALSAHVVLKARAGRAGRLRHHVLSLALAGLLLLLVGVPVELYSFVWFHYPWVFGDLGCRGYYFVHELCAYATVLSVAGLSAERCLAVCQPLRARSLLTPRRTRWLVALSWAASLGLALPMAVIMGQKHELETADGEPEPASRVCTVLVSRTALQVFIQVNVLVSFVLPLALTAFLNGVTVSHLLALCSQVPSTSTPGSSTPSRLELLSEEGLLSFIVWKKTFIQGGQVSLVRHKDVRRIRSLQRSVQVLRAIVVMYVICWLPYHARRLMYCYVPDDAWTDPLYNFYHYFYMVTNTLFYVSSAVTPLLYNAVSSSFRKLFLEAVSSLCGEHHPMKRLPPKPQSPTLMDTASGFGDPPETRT

[2] = target: T1, Neurotensin receptor type 2; assay: Agonist activity at human NTS2 receptor expressed in HEK293 cells assessed as inhibition of constitutive activity on MAPK-mediated luciferase activity; assay type: functional, cell-based
[3] = target: T1, Neurotensin receptor type 2; assay: Agonist activity at human NTS2 receptor expressed in HEK293 cells assessed as inhibition of constitutive activity on MAPK-mediated luciferase activity at 3 uM in presence of SR142948A; assay type: functional, cell-based
In short: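 HEK 293 cells transiently expressing hNTS2 plus Elk1 trans-activator/luciferase reporter plasmids were reseeded in 1% FBS medium. They received 3 μM compound together with graded concentrations of the antagonist SR142948A for 24 h at 37 °C. Luciferase luminescence was measured as the readout of constitutive MAPK activity. Mean curves came from 7–11 independent experiments in triplicate.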

[4] = target: T2, Neurotensin receptor type 1 (Homo sapiens, UniProt P30989); assay: Displacement of [3H]neurotensin from human NTS1 receptor expressed in CHO cells; assay type: cell-based
T2 sequence (P30989 whole entry): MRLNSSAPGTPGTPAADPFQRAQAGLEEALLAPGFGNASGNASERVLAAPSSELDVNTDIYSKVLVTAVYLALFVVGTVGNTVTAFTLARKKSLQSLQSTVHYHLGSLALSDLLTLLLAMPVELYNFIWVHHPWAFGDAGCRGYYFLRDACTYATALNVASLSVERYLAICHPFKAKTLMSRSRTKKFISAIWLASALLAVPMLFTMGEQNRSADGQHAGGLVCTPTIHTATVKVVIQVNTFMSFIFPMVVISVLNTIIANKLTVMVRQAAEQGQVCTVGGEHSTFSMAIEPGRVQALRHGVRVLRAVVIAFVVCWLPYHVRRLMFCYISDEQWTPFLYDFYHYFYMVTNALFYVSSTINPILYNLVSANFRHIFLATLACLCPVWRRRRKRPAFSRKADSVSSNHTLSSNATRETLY

[5] = species on record: Homo sapiens; assay: Selectivity ratio of Ki for human NTS1 to Ki for human NTS2
[6] = target: T1, Neurotensin receptor type 2; assay: Ratio of compound Emax to neurotensin Emax for human NTS2 receptor
[7] = target: T2, Neurotensin receptor type 1; assay: Ratio of compound Emax to neurotensin Emax for human NTS1 receptor

| Compound | Ki [1] | Ki [4] | Ratio Ki [5] | further results |
| --- | --- | --- | --- | --- |
| CC[C@H](C)[C@H](NC(=O)CN(CCc1ccc(O)cc1)C(=O)[C@@H]1CCCN1C(=O)[C@H](CCCNC(=N)N)NC(=O)[C@@H](N)CCCNC(=N)N)C(=O)N[C@@H](CC(C)C)C(=O)O | 8.8 nM |  |  | EC50 [2]: 480 nM; Activity [3]: Dose-dependent effect |
| CC[C@H](C)[C@H](NC(=O)[C@H](Cc1ccc(O)cc1)NC(=O)[C@@H]1CCCN1C(=O)[C@H](CCCNC(=N)N)NC(=O)[C@@H](N)CCCNC(=N)N)C(=O)N[C@@H](C)C(=O)O | 1300 nM |  |  |  |
| CC[C@H](C)[C@H](NC(=O)[C@H](CC1=CC=C(O)CC1)NC(=O)[C@@H]1CCCN1C(=O)[C@H](CCCNC(=N)N)NC(=O)[C@@H](N)CCCNC(=N)N)C(=O)N[C@@H](CC(C)C)C(=O)O |  |  |  | Kd [1]: 1.2 nM |
| CC[C@H](C)[C@H](NC(=O)[C@H](Cc1ccc(O)cc1)NC(=O)[C@@H]1CCCN1C(=O)[C@H](CCCCN)NC(=O)[C@@H](N)CCCCN)C(=O)N(CC(=O)O)CC(C)C | 1600 nM |  |  |  |
| CC[C@H](C)[C@H](NC(=O)CN(CCc1ccc(OC)cc1)C(=O)[C@@H]1CCCN1C(=O)[C@H](CCCN=C(N)N)NC(=O)[C@@H](N)CCCN=C(N)N)C(=O)N[C@@H](CC(C)C)C(=O)O | 38 nM |  |  |  |
| CC[C@H](C)[C@H](NC(=O)CN(CCc1ccccc1)C(=O)[C@@H]1CCCN1C(=O)[C@H](CCCN=C(N)N)NC(=O)[C@@H](N)CCCN=C(N)N)C(=O)N[C@@H](CC(C)C)C(=O)O | 20 nM |  |  |  |
| CC[C@H](C)[C@H](NC(=O)CN(CCc1ccccn1)C(=O)[C@@H]1CCCN1C(=O)[C@H](CCCNC(=N)N)NC(=O)[C@@H](N)CCCNC(=N)N)C(=O)N[C@@H](CC(C)C)C(=O)O | 100 nM |  |  |  |
| CC[C@H](C)[C@H](NC(=O)[C@H](Cc1ccc(O)cc1)NC(=O)[C@@H]1CCCN1C(=O)[C@H](CCCCN)NC(=O)CNCCCCN)C(=O)N[C@@H](CC(C)C)C(=O)O | 0.74 nM |  |  |  |
| CC[C@H](C)[C@H](NC(=O)[C@H](Cc1ccc(O)cc1)NC(=O)[C@@H]1CCCN1C(=O)[C@H](CCCCN)NC(=O)[C@@H](N)CCCCN)C(=O)N[C@@H](CC(C)C)C(=O)O | 6.1 nM |  |  |  |
| CC[C@H](C)[C@H](NC(=O)[C@H](Cc1ccc(O)cc1)NC(=O)[C@@H]1CCCN1C(=O)CN(CCCCN)C(=O)[C@@H](N)CCCCN)C(=O)N[C@@H](CC(C)C)C(=O)O | 21 nM |  |  |  |
| CC[C@H](C)N(CC(=O)N[C@@H](CC(C)C)C(=O)O)C(=O)[C@H](Cc1ccc(O)cc1)NC(=O)[C@@H]1CCCN1C(=O)[C@H](CCCCN)NC(=O)[C@@H](N)CCCCN (H-KKPY[N(1S-Me-propyl)Gly]L-OH) | 330 nM and 1200 nM | 3000 nM and 3300 nM |  |  |
| CC[C@H](C)[C@H](NC(=O)CN(Cc1ccc(O)cc1)C(=O)[C@@H]1CCCN1C(=O)[C@H](CCCCN)NC(=O)[C@@H](N)CCCCN)C(=O)N[C@@H](CC(C)C)C(=O)O (H-KKP[Gly(N-4-hydroxybenzyl)]IL-OH) | 1000 nM | 30000 nM | 30 |  |
| CC[C@H](C)[C@H](NC(=O)CN(CCc1ccc(O)cc1)C(=O)[C@@H]1CCCN1C(=O)[C@H](CCCCN)NC(=O)[C@@H](N)CCCCN)C(=O)N[C@@H](CC(C)C)C(=O)O (H-KKP[N(4-hydroxyphenethyl)Gly]IL-OH) | 4.3 nM | 32000 nM | 7400 | EC50 [2]: 590 nM; Emax [6]: 3.1 |
| CC[C@H](C)[C@H](NC(=O)CN(CCc1ccc(O)cc1)C(=O)[C@@H]1CCCN1C(=O)[C@H](CCCNC(=N)N)NC(=O)[C@@H](N)CCCCN)C(=O)N[C@@H](CC(C)C)C(=O)O (H-KRP[N(4-hydroxyphenethyl)Gly]IL-OH) | 4.4 nM | 8300 nM | 1900 | EC50 [2]: 690 nM; Emax [6]: 4.6 |
| CC[C@H](C)[C@H](NC(=O)CN(CCc1ccc(O)cc1)C(=O)[C@@H]1CCCN1C(=O)[C@H](CCCCN)NC(=O)[C@@H](N)CCCNC(=N)N)C(=O)N[C@@H](CC(C)C)C(=O)O (H-RKP[N(4-hydroxyphenethyl)Gly]IL-OH) | 6.7 nM | 80000 nM | 12000 | EC50 [2]: 840 nM; Emax [7]: 0.07; Emax [6]: 2.6 |
| H-ARPYIL-OH | 56 nM | 4.6 nM | 0.082 |  |
| H-RAPYIL-OH [listing 1 of 2 here] | 24 nM | 11 nM |  |  |
| H-RAPYIL-OH [listing 2 of 2 here] |  |  | 0.46 |  |
| H-RRAYIL-OH [listing 1 of 2 here] | 63 nM | 26 nM |  |  |
| H-RRAYIL-OH [listing 2 of 2 here] |  |  | 0.41 |  |
| H-RRPAIL-OH [listing 1 of 2 here] | 83 nM | 1300 nM |  |  |
| H-RRPAIL-OH [listing 2 of 2 here] |  |  | 16 |  |
| H-RRPYAL-OH [listing 1 of 2 here] | 63 nM | 100 nM |  |  |
| H-RRPYAL-OH [listing 2 of 2 here] |  |  | 1.6 |  |
